A short description of the data set: Toxicity liver stage against HepG2, at 10uM. Particulars: human, HepG2-A16-CD81EGFP cells; read-out: INHIBITION
It counts as cell-based. Also on record: test concentration 10 uM, cell line HepG2-A16-CD81EGFP. The method, boiled down: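 Uninfected HepG2-A16-CD81EGFP cells, 3 × 10^3 per well, 1536-well, plated on prespotted compound at 10 μM final, parasite-free screening media added to match infected plates; puromycin 10 μM positive, DMSO 0.5% negative; run in parallel with 48 h PbLuc assay at 37 °C, 5% CO2; viability by CellTiter-Glo luminescence, normalized to controls.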
Regarding `Cn1cncc1-c1nnc([C@H]2CCN(Cc3ccc(CO)o3)C2)o1`, the cytotoxicity at 10 µM is -4.09%.
In the case of `CC1(C)[C@H](Cc2cc(CN3CCCCC3)on2)C[C@@H]1NS(C)(=O)=O`, the cytotoxicity at 10 µM worked out at 1.12%.
The value for `CC1CCN(C[C@H]2CN3CC[C@H]2C[C@@H]3CNC(=O)c2ccco2)CC1` was -1.55%; that for `COC(=O)[C@@H]1CN(C(=O)Nc2ccccc2)CCN1C(C)=O` was 4.23%.
The value for `CCCOC(=O)c1ccc(-c2ccc(/C=C3\C(=O)NC(=N)N3C)o2)cc1` was 2.91%; that for `O=C1CC(c2cccnc2)c2c(c(C(=O)O)cn2-c2cccc(F)c2)N1` (configuration not stated) was -0.585%.
For `COc1ccc2c(c1)c(C(=O)Nc1cc(C)n(C)n1)cn2C(C)C`, the cytotoxicity at 10 µM is -1.33%.
The value for `COC(=O)CNC(=O)c1nc(Cl)sc1C(C)C` was 1.34%; that for `COc1ccccc1C(=O)Nc1nc2c(s1)CN(S(=O)(=O)C1CC1)CC2` was -11.7%.
As for `O=C(NCCOc1ccccc1)NCC(O)c1cccs1` (configuration not stated), the cytotoxicity at 10 µM is -7.83%.
As for `CCOc1ccc(S(=O)(=O)N(CCOC)Cc2ccoc2)cc1F`, the cytotoxicity at 10 µM was determined as 8.31%.
Consider `O=C(C1CCOCC1)N1CCC2(CCNCC2)C1`, for which the cytotoxicity at 10 µM came out at 3.41%.
For `Cn1nc(CN2CCCC2)c2c1CN(C(=O)c1ccc[nH]1)CC2`, the cytotoxicity at 10 µM was found to be 6.86%.
`CC(=O)c1ccc(NC(=O)N[C@H](C(=O)O)C(C)C)cc1`: the cytotoxicity at 10 µM is -14.8%.
`CC(C)(C)C(=O)N1CCC2(COCc3cnc(N4CCOCC4)nc32)C1` (configuration not stated): the cytotoxicity at 10 µM is -14.2%.
For `O=C(NCCC(O)c1ccccc1)c1ccco1` (configuration not stated), the cytotoxicity at 10 µM was -0.749%.
In the case of `Cc1cc(C(F)(F)F)n2nc(C3CCN(S(C)(=O)=O)CC3)cc2n1` it was 0.065%.
In the case of `CCN(CC)CCCNCc1cc2cc(C)cc(C)c2[nH]c1=O`, the cytotoxicity at 10 µM is 7.63%.
Consider `CCc1n[nH]c(C(=O)NCCn2ccc(C)n2)c1C`, for which the cytotoxicity at 10 µM stood at 8.58%.
Turning to `CS(=O)(=O)N1CCCC1c1cccc(Nc2nccs2)n1` (configuration not stated), the cytotoxicity at 10 µM was -33.4%.
As for `Cc1ncc(CNC(=O)Cc2ccsc2)c(C2CCCN2C)n1` (configuration not stated), the cytotoxicity at 10 µM is -1.25%.
Regarding `CN1CC(c2cc(O)nc(NCc3ccc(Cl)cc3)n2)CC1=O` (configuration not stated), the cytotoxicity at 10 µM is -9.54%.
With `CCCC(NC(=O)c1cc(C2CC2)[nH]n1)c1nnc2ccccn12` (configuration not stated), the cytotoxicity at 10 µM came to 0.11%.
With `Oc1cccc(CNCc2ccc(-n3cncn3)nc2)c1`, the cytotoxicity at 10 µM is 4.01%.
In the case of `COc1ccc(-c2noc(C3=NN(C)C(=O)CC3)n2)cc1OC` it was -0.51%; in that of `CCc1cccc(C)c1NC(=O)NCCCN(CC)S(C)(=O)=O`, 4.87%.
As for `CS(=O)(=O)C1(CNCc2cccc(-n3cccn3)c2)CCOCC1`, the cytotoxicity at 10 µM was -141%.
`Cn1cnc(S(=O)(=O)N2CCCc3cc(F)cc(F)c32)c1Cl`: the cytotoxicity at 10 µM is -0.767%.
For `O=C(NCc1nncn1C1CC1)c1ccccc1Oc1cccnc1`, the cytotoxicity at 10 µM was -4.97%.
Turning to `CN(C)c1ccc(C(=O)Nc2ccn(CCc3ccncc3)n2)cn1`, the cytotoxicity at 10 µM is -12.7%.
For `O=C(Nc1ccc(-n2cncn2)nc1)N(CC1CCOC1)C1CC1` (configuration not stated), the cytotoxicity at 10 µM was -9.2%.
As for `Cc1nnc2n1CCN(C(=O)c1cnc3c(cnn3CC(C)C)c1)C2`, the cytotoxicity at 10 µM was -8.72%.
In the case of `CN(C)C(CNC(=O)NCCS(C)(=O)=O)c1ccco1` (configuration not stated) it was 4.41%.
`CC(C)CC(=O)Nc1c(-c2ccc(F)cc2)ncn1C`: the cytotoxicity at 10 µM is 5.87%.
For the compound `CCSc1ccc(NC(=O)NC(C)c2c(C)nn(C)c2C)cn1` (configuration not stated), the cytotoxicity at 10 µM was -2.6%.
The value for `CSCCC(C)NC(=O)N(C)Cc1cc(Cl)cn1C` (configuration not stated) was 3.04%; that for `O=C(c1cccc2c1OCO2)N1CCC(N2CCCC2)CC1` was -2.35%; that for `CC(NC(=O)N1CCNC(=O)CC1)c1ccc(OC(F)F)cc1` (configuration not stated) was 11.6%.
In the case of `O=C(c1cnns1)N1CCN(Cc2ccc(F)cc2Cl)CC1` it was -127%.
Turning to `Cc1ccc(F)c(C(=O)Nc2c(C(N)=O)n[nH]c2C)c1`, the cytotoxicity at 10 µM is -0.587%.
With `CCc1n[nH]c(C2CN(Cc3csc(C4CCCC4)n3)CCO2)n1` (configuration not stated), the cytotoxicity at 10 µM is -14.6%.
As to `N#Cc1ccc(OC2CCN(CC(=O)NCC(F)(F)F)CC2)cc1`, the cytotoxicity at 10 µM was determined as 11.9%.
In the case of `COCCS(=O)(=O)NCC(C)c1cccc(C)c1` (configuration not stated), the cytotoxicity at 10 µM was found to be 2.03%.
For `CC(C)C(CCO)NC(=O)Nc1cc(F)ccc1-n1cccn1` (configuration not stated), the cytotoxicity at 10 µM was -4.06%.
`CN(CC(N)=O)CC(=O)N(C1=CCCCC1)C1CC1`: the cytotoxicity at 10 µM is -3.85%.
As for `CCC1CCCCN1C(=O)c1ccc2[nH]nnc2c1` (configuration not stated), the cytotoxicity at 10 µM was -10.7%.
`CCOC(C)c1nc(CN2CCC(CNC(C)=O)CC2)cs1` (configuration not stated): the cytotoxicity at 10 µM is -15%.
As to `CN(C)S(=O)(=O)N1CCCC1CC(=O)c1cccs1` (configuration not stated), the cytotoxicity at 10 µM is -9.44%.
As for `CN(CC(=O)N1CCN(c2ncccn2)CC1)c1ccc(Cl)cn1`, the cytotoxicity at 10 µM was -9.65%.
As to `CC(C)OCCOCc1cccc(NC(=O)NCc2ccncc2)c1`, the cytotoxicity at 10 µM was -12%.
Turning to `CCc1noc(C(C)N2CCN(c3ccc(C#N)cc3F)CC2)n1` (configuration not stated), the cytotoxicity at 10 µM was -9.7%.
The value for `COc1c(C2CCCN2C(=O)c2ccc(Cl)o2)c(C)nn1C` (configuration not stated) was -10.4%.
For the compound `CCN(CC)CC(=O)NCc1cccnc1-n1cnc2ccccc21`, the cytotoxicity at 10 µM was determined as 1.77%.
For the compound `CSCC(=O)NC1CC(=O)N(CCc2ccccc2)C1` (configuration not stated), the cytotoxicity at 10 µM is -2.1%.
Turning to `Cc1cc(-c2ccc(C(C)N3CCCCC3)cc2)cnc1N` (configuration not stated), the cytotoxicity at 10 µM was -3.44%.
`COc1ccc(OCc2cc(C(=O)N3CCSCC3)n[nH]2)c(Cl)c1`: the cytotoxicity at 10 µM is -7.51%.
On to `CCNc1nc(C)c(C(=O)N(C)Cc2nc(-c3ccncc3)no2)s1`, for which the cytotoxicity at 10 µM was determined as 1.41%.
With `Cc1ccnc(NCCNC(=O)C2CC3(CCNCC3)CN2C)c1` (configuration not stated), the cytotoxicity at 10 µM was determined as 2.69%.
Consider `C[C@@H]1CN(CCOc2ccc(Cl)cc2)CC[C@@]1(O)C1CCOCC1`, for which the cytotoxicity at 10 µM was 19.4%.
`COC(=O)NCC(=O)N1CCC(Oc2cccc(C)c2)CC1`: the cytotoxicity at 10 µM was -0.555%.
On to `CC(Oc1ccc(F)cc1F)C(=O)N1CCC2(CC1)CC(=O)N(C)C2` (configuration not stated), for which the cytotoxicity at 10 µM turned out to be 1.63%.
For `Cc1ccc(-c2nc(CN3CCOCS3(=O)=O)c(C)o2)cc1`, the cytotoxicity at 10 µM is -0.724%.
Consider `CCC(CO)N(Cc1cccnc1)Cc1ccc(-c2ccn[nH]2)s1` (configuration not stated), for which the cytotoxicity at 10 µM is -1.55%.
Consider `COc1cccn(CC(=O)N2CCCC3(CCCCC3)C2)c1=O`, for which the cytotoxicity at 10 µM is -1.29%.
As for `CN(C)CC(C)(C)Cn1cnc(-c2ccccc2)c1-c1ccncc1`, the cytotoxicity at 10 µM worked out at 4.19%.
On to `O=C(C1CCC1)N1CCN(Cc2ccsc2)[C@H]2CS(=O)(=O)C[C@H]21`, for which the cytotoxicity at 10 µM was -12%.
For the compound `CCC1CN(C(=O)c2ccc(Cl)cc2O)CCN1C(C)C` (configuration not stated), the cytotoxicity at 10 µM is -15.5%.
Turning to `Cc1ncsc1-c1nnc(C2CCN(CC3CCCCC3)CC2)o1`, the cytotoxicity at 10 µM was determined as 1.59%.
For `Cc1c[nH]nc1C1CCCCN1C(=O)Cn1cc(Cl)cn1` (configuration not stated), the cytotoxicity at 10 µM was found to be 4.11%.
On to `Cc1ccn(CCC(=O)N2CCOC(c3nc(-c4cccs4)no3)C2)n1` (configuration not stated), for which the cytotoxicity at 10 µM came out at 7.03%.
On to `CCOCC(O)CN1CCN(C(=O)c2cc(Cl)ccc2F)CC1` (configuration not stated), for which the cytotoxicity at 10 µM was -6.54%.
Take `NC(=O)c1cnn2c1NCC(CNCCOc1ccccc1)C2` (configuration not stated): the cytotoxicity at 10 µM was -11.4%.
With `Cc1csc(C2CCCN(C(=O)Cn3ccccc3=O)C2)n1` (configuration not stated), the cytotoxicity at 10 µM is -5.68%.
In the case of `CC(C)Oc1ncccc1CNC(=O)Nc1ccccn1` it was -9.41%; in that of `c1ccc(-n2cc(CN3CCCC3Cn3cccn3)nn2)cc1` (configuration not stated), 0.207%; in that of `Cc1ccc(OCC(=O)NC2CCN(S(C)(=O)=O)CC2)cc1`, -0.0552%.
Consider `Cc1ccc(CNC(=O)NC(C)Cn2cccn2)cn1` (configuration not stated), for which the cytotoxicity at 10 µM is -11.2%.
For `COC1CCN(Cc2csc(C(C)C)n2)CC1`, the cytotoxicity at 10 µM came to 3.32%.
Regarding `Cc1cc(NC(=O)C(C)N2CCN(c3nc(C)cs3)CC2)on1` (configuration not stated), the cytotoxicity at 10 µM was -0.71%.
With `CN(Cc1cc(-c2ccccc2)no1)CC1CCCN1c1cccnn1` (configuration not stated), the cytotoxicity at 10 µM is -9.09%.
Regarding `CN(Cc1cccnc1)CC1CCCN1c1cccnn1` (configuration not stated), the cytotoxicity at 10 µM was 0.192%.
The value for `FC(F)(F)c1nc(C2CCCNC2)no1` (configuration not stated) was 5.25%.
In the case of `NCCc1cn(Cc2ccccn2)c2ccccc12` it was 3.71%; in that of `Cc1ccc([C@]2(O)CC[C@H]3CN(Cc4ccccc4F)C[C@H]32)nc1`, -12.8%; in that of `CCN1CCn2c(C)cnc2C12CCN(C(=O)N(C)C)CC2`, 4.91%.
As to `CN1CC[C@@H]2[C@@H](CO[C@H]2CNC(=O)c2nccn2C)C1`, the cytotoxicity at 10 µM is -113%.
As for `c1ccc(CN2CCCn3nnc(CNc4ncccn4)c3C2)nc1`, the cytotoxicity at 10 µM is -3.29%.
The value for `O=C(NC1CCCC1)c1ccc(C2CCCNC2)nc1` (configuration not stated) was -13.7%.
As to `O=C(C[C@@H]1COC[C@H]2CN(Cc3ccc(F)cc3)C[C@@H]12)N1CCOCC1`, the cytotoxicity at 10 µM was found to be 7.75%.
In the case of `CCN1CCn2cc(CNC(=O)c3cnn(C)c3)nc2C1`, the cytotoxicity at 10 µM came out at 8.88%.
For `Fc1cccnc1OC[C@@]12CCO[C@@H]1CCN(CC1CCOCC1)C2`, the cytotoxicity at 10 µM is -14.6%.
The value for `Cc1nc(Cn2c3c(ccc2=O)CCN(CC2CCC2)CC3)cs1` was 5.1%; that for `c1cncc(C2COC3(CCN(CC4CC4)CC3)C2)c1` (configuration not stated) was -14.9%.
Turning to `CNC(=O)N1CC[C@H]2N(C)CC[C@@]2(C(=O)N2CCOCC2)CC1`, the cytotoxicity at 10 µM is -2.72%.
The value for `CCn1cc2c(n1)CN(S(=O)(=O)c1cn(C)cn1)CC2COC` (configuration not stated) was 5.41%.
Turning to `O=S(=O)(Cc1ccccc1)N1CCCn2cnc(CN3CCCC3)c2C1`, the cytotoxicity at 10 µM is 3.3%.
Take `CCOC(=O)c1cnn(C2CCN(C(=O)CC(C)(C)C)CC2)c1N`: the cytotoxicity at 10 µM worked out at 6.26%.

For the origin of these results see ChEMBL document CHEMBL4513216, “Probing the Open Global Health Chemical Diversity Library for Multistage-Active Starting Points for Next-Generation Antimalarials” (ACS Infect Dis, 2020).
